# Measurements reported in ChEMBL document CHEMBL2331491, “Novel imidazophenoxazine-4-sulfonamides: their synthesis and evaluation as potential inhibitors of PDE4” (Bioorg Med Chem, 2013).
# What was measured:
# [1] = target: T1, 3',5'-cyclic-AMP phosphodiesterase 4B (Homo sapiens, UniProt Q07343); assay: Inhibition of PDE4B1 (unknown origin) expressed in sf9 cells using cAMP as substrate preincubated at 30 uM for 15 mins before substrate addition measured after 1 hr by luminescence assay
# How it was run: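 His-tagged PDE4B1 was expressed in baculovirus-infected Sf9 cells (lysed 48 h post infection) and purified on Ni-NTA. 10 ng of enzyme was preincubated 15 min with compound or DMSO vehicle, then given cAMP substrate for 1 h. The reaction was stopped and detection reagent added for 10 min in the dark before reading luminescence. % inhibition = (RLU vehicle − RLU inhibitor)/RLU vehicle × 100, at a single screening concentration.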
# [2] = target: T1, 3',5'-cyclic-AMP phosphodiesterase 4B; assay: Inhibition of PDE4B1 (unknown origin) expressed in sf9 cells using cAMP as substrate preincubated for 15 mins before substrate addition measured after 1 hr by luminescence assay
# How it was run: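 Ni-NTA-purified His-tagged PDE4B1 from baculovirus-infected Sf9 cells was used at 10 ng per reaction. Enzyme was preincubated 15 min with compound (9 concentrations) or DMSO, then cAMP for 1 h. After stop solution and 10 min detection reagent in the dark, luminescence was read. % inhibition was taken versus vehicle RLU. IC50 came from nonlinear regression of the dose-response curve and is given as mean ± SD.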
# T1 sequence (Q07343 whole entry): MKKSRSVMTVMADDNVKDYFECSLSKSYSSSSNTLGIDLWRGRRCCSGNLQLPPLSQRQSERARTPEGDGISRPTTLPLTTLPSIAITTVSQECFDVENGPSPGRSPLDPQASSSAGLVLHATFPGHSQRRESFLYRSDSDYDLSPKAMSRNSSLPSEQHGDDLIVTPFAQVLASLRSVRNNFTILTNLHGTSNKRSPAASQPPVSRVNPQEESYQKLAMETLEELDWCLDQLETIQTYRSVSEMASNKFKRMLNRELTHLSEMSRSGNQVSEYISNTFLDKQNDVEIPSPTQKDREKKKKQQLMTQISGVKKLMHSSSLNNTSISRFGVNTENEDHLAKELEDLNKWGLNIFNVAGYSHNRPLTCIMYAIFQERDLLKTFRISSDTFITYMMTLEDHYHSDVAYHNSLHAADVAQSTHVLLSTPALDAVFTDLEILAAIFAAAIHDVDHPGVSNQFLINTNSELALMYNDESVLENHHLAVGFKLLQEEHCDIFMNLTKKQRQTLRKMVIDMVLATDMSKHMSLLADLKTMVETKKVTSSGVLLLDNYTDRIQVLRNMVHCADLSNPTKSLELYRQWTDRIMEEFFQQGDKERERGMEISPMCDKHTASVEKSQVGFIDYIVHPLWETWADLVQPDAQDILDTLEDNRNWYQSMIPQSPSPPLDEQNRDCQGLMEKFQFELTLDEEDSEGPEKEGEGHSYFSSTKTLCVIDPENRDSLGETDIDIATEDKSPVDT
SMILES,inhibition [1] [%],IC50 [2] [nM],inhibition [2]
COc1ccc(-c2nc3cc(S(N)(=O)=O)cc4c3n2-c2ccccc2O4)cc1,66.5,,
NS(=O)(=O)c1cc2c3c(c1)nc(-c1cccc([N+](=O)[O-])c1)n3-c1ccccc1O2,66.8,,
NS(=O)(=O)c1cc2c3c(c1)nc(-c1ccccc1)n3-c1ccccc1O2,79.7,,
COc1cc(-c2nc3cc(S(N)(=O)=O)cc4c3n2-c2ccccc2O4)ccc1O,82.4,,
NS(=O)(=O)c1cc2c3c(c1)nc(-c1ccc(O)cc1)n3-c1ccccc1O2,88.8,,
NS(=O)(=O)c1cc2c3c(c1)nc(-c1ccccc1Br)n3-c1ccccc1O2,81,,
CCN(CC)c1ccc(-c2nc3cc(S(N)(=O)=O)cc4c3n2-c2ccccc2O4)c(O)c1,19.7,,
NS(=O)(=O)c1cc2c3c(c1)nc(-c1cc(Br)ccc1F)n3-c1ccccc1O2,92.9,530,Dose-dependent effect

# Other lines, results leading:
inhibition [1] [%],IC50 [2] [nM],inhibition [2],SMILES
80.3,,,NS(=O)(=O)c1cc2c3c(c1)nc(-c1ccc(Cl)cc1)n3-c1ccccc1O2
76.3,,,NS(=O)(=O)c1cc2c3c(c1)nc(-c1ccccc1Cl)n3-c1ccccc1O2
80.2,,,NS(=O)(=O)c1cc2c3c(c1)nc(-c1c(Cl)cccc1Cl)n3-c1ccccc1O2
87.6,,,NS(=O)(=O)c1cc2c3c(c1)nc(-c1cccc(O)c1)n3-c1ccccc1O2
89.3,3310,Dose-dependent effect,NS(=O)(=O)c1cc2c3c(c1)nc(-c1ccccc1O)n3-c1ccccc1O2
89.7,1230,Dose-dependent effect,NS(=O)(=O)c1cc2c3c(c1)nc(-c1cccc(Br)c1)n3-c1ccccc1O2
